Measured values from ChEMBL document CHEMBL3352274, “Oxadiazoles and thiadiazoles: novel α-glucosidase inhibitors” (Bioorg Med Chem, 2014).

Experiments:
[1] = Inhibition of alpha-glucosidase (unknown origin) using p-nitrophenyl-alpha-D-glucopyranoside substrate measured up to 30 mins by multiplate spectrophotometry; parameters: species or system Homo sapiens
Outline: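 Enzyme 0.2 U/mL in phosphate buffered saline, preincubated with test compounds at various concentrations, 15 min, 37 °C. Assay in 0.1 M phosphate buffer pH 6.8 at 37 °C. Triplicate reactions, acarbose as standard. % inhibition = 100 − (OD test/OD control) × 100. IC50 by enzyme kinetics fitting.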

[2] = Competitive inhibition of alpha-glucosidase (unknown origin) by Lineweaver-Burk plot; parameters: species or system Homo sapiens
Outline: (§1)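 Mode of inhibition from Lineweaver–Burk plots (1/rate vs 1/substrate concentration) at varying inhibitor concentrations, tracking Km and Vmax. Ki from secondary re-plots of Lineweaver–Burk slopes vs inhibitor concentration and from Dixon plots (1/rate vs inhibitor concentration). Each point mean of three experiments.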

[3] = target: Carbonic anhydrase 2 (Bos taurus) (UniProt P00921); test: Inhibition of carbonic anhydrase 2 (unknown origin) using 4-NPA substrate after 15 mins by spectrophotometry
[4] = (§2) Inhibition of snake venom phosphodiesterase 1 using bis(p-nitrophenyl) phosphate substrate after 30 mins by spectrophotometry; parameters: species or system Serpentes
Outline: (§3)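 Assayed in 33 mM Tris–HCl buffer (pH 8.8) with 30 mM Mg-acetate as co-factor, 0.000742 U of enzyme and 0.33 mM substrate. After 30 min of incubation, activity was followed at 37 °C as p-nitrophenol release at 410 nm. Initial rates were taken as change in OD/min. All reactions were run in triplicate, with EDTA as positive control.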

Serpentes = test: as §2; parameters: concentration or dose not given beside the values; outline: as §3
3T3 = test: Cytotoxicity against […] 3T3 cells by MTT assay; settings: Mus musculus, NIH3T3
[5] = Non-competitive inhibition of alpha-glucosidase (unknown origin) by Lineweaver-Burk plot; parameters: species or system Homo sapiens; outline: as §1

| Structure (SMILES) | IC50 [1] | IC50 ([1]; read-out: IC50) [µM] | further results |
| --- | --- | --- | --- |
| O=C(CSc1nnc(SCC(=O)c2ccc([N+](=O)[O-])cc2)s1)c1ccc([N+](=O)[O-])cc1 | Not Active | – | – |
| O=C(CSc1nnc(-c2cccnc2)o1)c1ccc(Cl)cc1 | Not Active | – | – |
| O=C(CSc1nnc(-c2cccnc2)o1)c1ccc(-c2ccccc2)cc1 | – | 125 | – |
| O=C(CSc1nnc(-c2ccc(Cl)cc2)o1)c1ccc(-c2ccccc2)cc1 | Not Active | – | – |
| C[C@H]1O[C@H](O[C@H]2[C@H](O)[C@@H](O)[C@@H](O[C@H]3[C@H](O)[C@@H](O)C(O)O[C@@H]3CO)O[C@@H]2CO)[C@H](O)[C@@H](O)[C@@H]1N[C@H]1C=C(CO)[C@@H](O)[C@H](O)[C@H]1O (some centres undefined) [ACARBOSE] | – | 937 | Ki [2]: 890 µM |
| O=C(CSc1nnc(-c2ccc(Cl)cc2)o1)c1cccc(F)c1 | – | 49.1 | – |
| O=C(CSc1nnc(SCC(=O)c2ccccc2)s1)c1ccccc1 | – | 10.8 | Ki [2]: 6 µM; IC50 [3]: Not Active; inhibition [3]: 33.8%; IC50 [4]: Not Active; inhibition (Serpentes): 12.3%; IC50 (3T3): > 30 µM |
| COc1ccc(C(=O)CSc2nnc(-c3ccc(OCc4ccccc4)cc3)o2)cc1 | Not Active | – | – |
| O=C(CSc1nnc(-c2ccc(Cl)cc2)o1)c1cccc(Cl)c1 | Not Active | – | – |
| O=C(CSc1nnc(-c2ccccc2)o1)c1cccc(O)c1 | – | 112 | – |
| COc1ccccc1C(=O)CSc1nnc(-c2ccc(OCc3ccccc3)cc2)o1 | – | 11.8 | Ki [5]: 4.36 µM; IC50 [3]: Not Active; inhibition [3]: 33%; IC50 [4]: Not Active; inhibition (Serpentes): 8.5%; IC50 (3T3): > 30 µM |
| O=C(CSc1nnc(SCC(=O)c2ccc(Cl)cc2)s1)c1ccc(Cl)cc1 | Not Active | – | – |
| O=C(CSc1nnc(-c2ccccc2)o1)c1ccc(Br)cc1 | Not Active | – | – |
| O=C(CSc1nnc(-c2cccnc2)o1)c1cc2ccccc2oc1=O | Not Active | – | – |
| O=C(CSc1nnc(-c2ccc(Cl)cc2)o1)c1cccc(O)c1 | – | 24.1 | Ki [5]: 12 µM; IC50 [3]: Not Active; inhibition [3]: 9%; IC50 [4]: Not Active; inhibition (Serpentes): 26%; IC50 (3T3): > 30 µM |
| O=C(CSc1nnc(SCC(=O)c2ccc(-c3ccccc3)cc2)s1)c1ccc(-c2ccccc2)cc1 | – | 51.8 | – |
| O=C(CSc1nnc(SCC(=O)c2cccc(F)c2)s1)c1cccc(F)c1 | – | 24.6 | – |
| O=C(CSc1nnc(-c2ccc(OCc3ccccc3)cc2)o1)c1cccc(O)c1 | – | 17.9 | Ki [5]: 11.2 µM; IC50 [3]: Not Active; inhibition [3]: 48.2%; IC50 [4]: Not Active; inhibition (Serpentes): 1.8%; IC50 (3T3): > 30 µM |
| COc1ccc(C(=O)CSc2nnc(-c3ccc(Cl)cc3)o2)cc1 | Not Active | – | – |

| Structure (SMILES) | IC50 [1] | IC50 ([1]; read-out: IC50) [µM] | further results |
| --- | --- | --- | --- |
| O=C(CSc1nnc(-c2ccc(Cl)cc2)o1)c1cc2ccccc2oc1=O | Not Active | – | – |
| O=C(CSc1nnc(-c2ccccc2)o1)c1cccc(F)c1 | Not Active | – | – |
| O=C(CSc1nnc(-c2cccnc2)o1)c1cccc(O)c1 | Not Active | – | – |
| COc1ccc(C(=O)CSc2nnc(-c3ccccc3)o2)cc1 | Not Active | – | – |
| O=C(CSc1nnc(-c2cccnc2)o1)c1cccc(F)c1 | Not Active | – | – |
| O=C(CSc1nnc(SCC(=O)c2ccc(Br)cc2)s1)c1ccc(Br)cc1 | – | 166 | – |
| COc1ccccc1C(=O)CSc1nnc(-c2ccc(Cl)cc2)o1 | – | 81.6 | – |
| O=C(CSc1nnc(-c2cccnc2)o1)c1ccc([N+](=O)[O-])cc1 | Not Active | – | – |
| O=C(CSc1nnc(-c2ccccc2)o1)c1cccc(Cl)c1 | Not Active | – | – |
| O=C(CSc1nnc(SCC(=O)c2ccc(Cl)c(Cl)c2)s1)c1ccc(Cl)c(Cl)c1 | Not Active | – | – |
| O=C(CSc1nnc(-c2ccccc2)o1)c1ccc(Cl)c(Cl)c1 | – | 74.2 | – |
| COc1cccc(C(=O)CSc2nnc(-c3ccc(Cl)cc3)o2)c1 | Not Active | – | – |
| COc1ccccc1C(=O)CSc1nnc(SCC(=O)c2ccccc2OC)s1 | – | 94.3 | – |
| O=C(CSc1nnc(SCC(=O)c2cccc(O)c2)s1)c1cccc(O)c1 | – | 20.4 | Ki [5]: 14.3 µM; IC50 [3]: Not Active; inhibition [3]: 42.9%; IC50 [4]: Not Active; inhibition (Serpentes): 4.6%; IC50 (3T3): > 30 µM |
| O=C(CSc1nnc(-c2ccccc2)o1)c1ccc(Cl)cc1 | Not Active | – | – |
| O=C(CSc1nnc(-c2cccnc2)o1)c1ccc(Br)cc1 | Not Active | – | – |
| COc1cccc(C(=O)CSc2nnc(-c3ccccc3)o2)c1 | – | 184 | – |
| COc1ccc(C(=O)CSc2nnc(SCC(=O)c3ccc(OC)cc3)s2)cc1 | Not Active | – | – |
| O=C(CSc1nnc(-c2ccc(Cl)cc2)o1)c1ccc(Cl)cc1 | Not Active | – | – |
